Positions count from the first letter of the chain named. One block for each molecule: values may come before it.
Tests used:
[1] = target: T1, Lysosomal acid glucosylceramidase (Homo sapiens, UniProt P04062); assay: Inhibition of lysosomal beta-glucosidase in human fibroblast using 4-methylumbelliferyl-beta-D-glucopyranoside as substrate preincubated for 24 hrs before substrate addition measured after 2 hrs by fluorometry
T1 sequence (P04062 whole entry): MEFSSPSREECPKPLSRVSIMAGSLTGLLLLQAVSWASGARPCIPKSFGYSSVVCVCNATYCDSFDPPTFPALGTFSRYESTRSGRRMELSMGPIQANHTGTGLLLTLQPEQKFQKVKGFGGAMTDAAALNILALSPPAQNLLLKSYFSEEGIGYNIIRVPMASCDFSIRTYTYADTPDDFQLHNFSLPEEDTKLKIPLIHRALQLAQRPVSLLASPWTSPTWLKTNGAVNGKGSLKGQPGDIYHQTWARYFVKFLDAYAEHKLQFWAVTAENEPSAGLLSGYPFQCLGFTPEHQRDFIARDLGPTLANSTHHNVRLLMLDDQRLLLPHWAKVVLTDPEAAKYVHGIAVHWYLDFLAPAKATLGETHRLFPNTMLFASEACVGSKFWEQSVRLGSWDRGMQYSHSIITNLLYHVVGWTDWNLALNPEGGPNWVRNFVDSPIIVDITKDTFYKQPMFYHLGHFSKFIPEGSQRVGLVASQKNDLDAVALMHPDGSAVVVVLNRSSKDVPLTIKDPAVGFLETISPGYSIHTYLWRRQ
In short: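 Wild-type human fibroblasts (DMEM, 10% FBS; passages 14–30) plated overnight, then compound in fresh medium for 24 h at 37 °C, 5% CO2. Intact washed monolayers given PBS plus 200 mM acetate pH 4.0 and 5 mM 4-MU-β-glucoside, 37 °C for 2 h. Stopped by lysis in glycine/NaOH pH 10.6. Fluorescence at 355/460 nm; triplicate.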

[2] = test system: T2, Lysosomal acid glucosylceramidase (Homo sapiens), P04062 [N409S]; assay: Agonist activity at glucosylceramidase N370S mutant in lymphoblast obtained from Gaucher disease patient using 4-methylumbelliferyl-beta-D-glucopyranoside as substrate preincubated at 1 nM for 3 days measured 2 hrs post substrate addition by fluorescence assay relative to untreated control; assay type: functional
T2 sequence (whole entry): T1 sequence (P04062 whole entry) with N409S
In short: (§1)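 Patient-derived N370S homozygous lymphoblasts (RPMI-1640, 15% FBS, 37 °C, 5% CO2; passages 5–16) seeded at 2 × 10^5 cells/well, exposed to compound for 3 days. Cells washed in PBS and lysed in water by sonication. Homogenate incubated with 6 mM 4-MU-β-glucoside in 0.1 M citrate phosphate pH 5.2 with 0.25% taurocholate and 0.1% Triton X-100, 37 °C, 2 h. Fluorescence read at 355/460 nm; activity normalized to untreated cells; triplicate.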

[3] = Agonist activity at glucosylceramidase […] mutant in lymphoblast obtained from Gaucher disease patient using 4-methylumbelliferyl-beta-D-glucopyranoside as substrate preincubated at 1 uM for 3 days measured 2 hrs post substrate addition by fluorescence assay relative to untreated control; assay type: functional, Homo sapiens
In short: (§2)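 Homozygous L444P GD type 2 patient-derived lymphoblasts (GM08752) in RPMI-1640 with 15% FBS, seeded at 2 × 10^5 cells/well and exposed to compound for 3 days. Cells were washed with PBS and sonicated in water. Homogenate was assayed with 6 mM 4-methylumbelliferyl-β-D-glucopyranoside in 0.1 M citrate phosphate, pH 5.2, with 0.25% taurocholate and 0.1% Triton X-100, for 2 h at 37 °C. Fluorescence read at 355/460 nm, normalized to untreated cells, triplicate.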

[4] = Agonist activity at glucosylceramidase […] mutant in lymphoblast obtained from Gaucher disease patient using 4-methylumbelliferyl-beta-D-glucopyranoside as substrate preincubated at 50 nM for 3 days measured 2 hrs post substrate addition by fluorescence assay relative to untreated control; assay type: functional, Homo sapiens; in short: as §2
[5] = test system: T2, Lysosomal acid glucosylceramidase (Homo sapiens), P04062 [N409S]; assay: Agonist activity at glucosylceramidase N370S mutant in lymphoblast obtained from Gaucher disease patient using 4-methylumbelliferyl-beta-D-glucopyranoside as substrate preincubated at 1 uM for 3 days measured 2 hrs post substrate addition by fluorescence assay relative to untreated control; assay type: functional; in short: as §1
[6] = Agonist activity at glucosylceramidase […] mutant in lymphoblast obtained from Gaucher disease patient using 4-methylumbelliferyl-beta-D-glucopyranoside as substrate preincubated at 5 nM for 3 days measured 2 hrs post substrate addition by fluorescence assay relative to untreated control; assay type: functional, Homo sapiens
In short: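 L444P homozygous lymphoblasts from a GD type 2 patient, cultured in RPMI-1640 with 15% FBS at 37 °C, 5% CO2, seeded 2 × 10^5 cells/well and treated 3 days. Sonicated water lysate assayed with 6 mM 4-MU-β-glucoside at pH 5.2 (citrate phosphate, taurocholate, Triton X-100), 37 °C for 2 h. Fluorescence at 355/460 nm, relative to untreated cells; triplicate.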

[7] = Agonist activity at glucosylceramidase […] mutant in lymphoblast obtained from Gaucher disease patient using 4-methylumbelliferyl-beta-D-glucopyranoside as substrate preincubated at 100 nM for 3 days measured 2 hrs post substrate addition by fluorescence assay relative to untreated control; assay type: functional, Homo sapiens; in short: as §2

- IC50 [1]: 4.3 nM
- fold change (FC) [2]: 1.9
SMILES: CCCCCCCCCN[C@H]1[C@H](O)[C@@H](O)[C@H](O)[C@@H](O)[C@H]1OCCCCCCCCC.Cl

SMILES: CCCCCCCCCN[C@H]1[C@H](O)[C@@H](O)[C@H](O)[C@@H](O)[C@@H]1OC.Cl
- fold change (FC) [3]: 1.5

SMILES: CCCCCCCCCN[C@H]1[C@H](O)[C@@H](O)[C@H](O)[C@@H](O)[C@H]1OC.Cl
- fold change (FC) [4]: 1.4
- fold change (FC) [5]: 2

- inhibition [2]: 90%
- fold change (FC) [5]: 1.4
SMILES: CCCCCCCCCN[C@H]1[C@H](O)[C@@H](O)[C@H](O)[C@@H](O)[C@@H]1OCCCCCCCCC.Cl
- fold change (FC) [6]: 1.2

SMILES: CCCCCCCCCO[C@H]1[C@@H](N)[C@H](O)[C@@H](O)[C@H](O)[C@H]1O.Cl
- fold change (FC) [7]: 1.3

SMILES: CCCCCCCCCN[C@@H]1[C@H](O)[C@H](O)[C@@H](O)[C@H](O)[C@H]1O.Cl
- fold change (FC) [7]: 1.2
